Published values of several laboratories.
Protocols differ between the studies behind these lines.
Read-out: cell growth or viability

O=C(Nc1ccc(OC(F)(F)Cl)cc1)c1cnc(N2CC[C@@H](O)C2)c(-c2cc[nH]n2)c1  GI50 (K562; MTT; 72 h): 0.72 nM
O=C(NO)c1ccc(CNc2nc3cccc(-c4ccc5c(c4)OCO5)n3n2)cc1  GI50 (SN12C; SRB): 720 nM
O=C(C=Cc1ccccc1)Nc1cc(-c2ccnc(N3CCC(O)CC3)c2)ccn1  IC50 (MCF-10A; MTT; 72 h): 3330 nM
CC(C)C[C@@H]1NC(=O)[C@@H](N(C)C(=O)[C@H](CC2CCC2)NC(=O)[C@@H]2C[C@@H](F)CN2C(=O)C2(C(F)(F)F)CC(F)(F)C2)CCCCNC(=O)C2(CC2)NC(=O)[C@H](Cc2cc(Cl)ccc2Cl)N(C)C1=O  GI50 (NCI-H446; MTT; 5 days): 65 nM
COc1cc2c3c(n(CCCNC(C)C)c(=O)c2cc1OC)-c1nc2c(cc1C3=O)OCO2  IC50 (K562; MTS; 72 h): 182 nM
C=C(F)C(=O)N1CCN(c2nc(OC[C@@H]3CCCN3C)nc3c2CCN(c2cccc4cccc(Cl)c24)C3)C[C@@H]1CC#N  IC50 (NCI-H1373; ATP luminescence; 3D culture): 5.15 nM
CCC[C@H]1NC(=O)[C@H](Cc2cc(Cl)ccc2-c2cnn(C)c2)N(C)C(=O)[C@H](CC(C)C)NC(=O)[C@@H](N(C)C(=O)[C@H](CCCCN2CCOCC2)NC(=O)[C@@H](c2cccnc2)C2CCCCC2)CCCCNC1=O  GI50 (NCI-H446; MTT; 5 days): 4200 nM
CCNCCCn1c2c(c3cc(OC)c(OC)cc3c1=O)C(=O)c1cc3c(nc1-2)OCO3  IC50 (K562; MTS; 72 h): 158 nM
O=C(O)c1cccnc1Nc1cccc(C(F)(F)F)c1  GI50 (HCT-15; SRB; 48 h): > 30000 nM
C=CC[C@@H]1/C=C(\C)C[C@H](C)C[C@H](OC)[C@H]2O[C@@](O)(C(=O)C(=O)N3CCCC[C@H]3C(=O)O[C@H](/C(C)=C/[C@@H]3CC[C@@H](O)[C@H](OC)C3)[C@H](C)[C@@H](O)CC1=O)[C@H](C)C[C@@H]2OC  GI50 (K562; MTT; 72 h): > 1000 nM
Cc1cc(C)c(CNC(=O)c2cc(Cl)c3c(c2C)O[C@@](C)([C@H]2CC[C@H](N(C)C)CC2)O3)c(=O)[nH]1  GI50 (HT-1376; ATP luminescence; 18 days): 18 nM
COc1ccc(C#N)cc1-c1c[nH]c2ncc(-c3cncc(C(=O)N(C)C)c3)cc12  GI50 (K562; MTT; 72 h): 330 nM
O=C(O)c1ccccc1Nc1cccc(C(F)(F)F)c1  GI50 (HCT-15; SRB; 48 h): > 30000 nM
CN1CCc2cc(Nc3ncc(C4CC4)c(NCCCNC(=O)C4CCC4)n3)ccc2C1  GI50 (K562; MTT; 72 h): > 1000 nM
C=CC(=O)NC1CCN(c2ncc3ncnc(Nc4ccc(Oc5ccc6c(c5)ncn6C)c(C)c4)c3n2)CC1  EC50 (NCI-H1373): 137000 nM
CN(C)C(=O)c1cncc(-c2cnc3[nH]cc(-c4ccccc4C#N)c3c2)c1  GI50 (K562; MTT; 72 h): 591 nM
C=CC(=O)c1cccnc1Nc1cc(C(F)(F)F)ccc1OC  GI50 (HCT-15; SRB; 48 h): 6960 nM
